Consider 13 molecules from ChEMBL document CHEMBL4052620, “Design and synthesis of sulfonamide-substituted diphenylpyrimidines (SFA-DPPYs) as potent Bruton's tyrosine kinase (BTK) inhibitors with improved activity toward B-cell lymphoblastic leukemia” (Eur J Med Chem, 2017).

The target of data set [1] is Tyrosine-protein kinase BTK (Homo sapiens, UniProt Q06187). As to the kind of experiment: Inhibition of human recombinant full-length N-terminal His-tagged BTK expressed in baculovirus infected Sf9 insect cells after 60 mins by ADP-Glo kinase assay. A general note: In ADP-Glo the light output rises with the ADP produced.
Chain of Tyrosine-protein kinase BTK (Q06187 whole entry): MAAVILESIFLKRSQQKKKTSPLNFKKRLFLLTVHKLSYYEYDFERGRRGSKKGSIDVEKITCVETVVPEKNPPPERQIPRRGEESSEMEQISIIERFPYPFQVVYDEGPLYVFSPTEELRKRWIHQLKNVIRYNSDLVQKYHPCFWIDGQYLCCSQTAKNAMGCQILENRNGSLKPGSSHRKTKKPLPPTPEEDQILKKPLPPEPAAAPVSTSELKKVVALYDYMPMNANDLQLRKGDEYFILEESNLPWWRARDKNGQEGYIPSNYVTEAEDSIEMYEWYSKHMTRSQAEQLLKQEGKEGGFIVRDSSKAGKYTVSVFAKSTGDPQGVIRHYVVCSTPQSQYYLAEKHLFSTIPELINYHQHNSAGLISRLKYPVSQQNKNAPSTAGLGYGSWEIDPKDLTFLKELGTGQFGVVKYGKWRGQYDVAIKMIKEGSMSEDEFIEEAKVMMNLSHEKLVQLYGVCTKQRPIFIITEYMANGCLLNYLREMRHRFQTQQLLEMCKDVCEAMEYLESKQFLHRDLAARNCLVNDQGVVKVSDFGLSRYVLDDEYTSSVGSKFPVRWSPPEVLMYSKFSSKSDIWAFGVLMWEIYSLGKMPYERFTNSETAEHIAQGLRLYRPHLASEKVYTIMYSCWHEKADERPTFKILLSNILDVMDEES
Data set [2] has as its system Ramos. The data set can be described thus: Antiproliferative activity against human Ramos cells over expressing BTK after 48 hrs by CCK-8 assay. Type of data set: functional, cell-based. In a few lines: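 Cells seeded at 3,000–5,000 per well in RPMI1640 with 10% FBS, held one day at 37 °C and 5% CO₂, then exposed to compound for 48 h. Concentrations ran 1.25 to 40 µM, five replicates per concentration. Read-out is CCK-8 absorbance at 450 nm. IC50 comes from five-point dose-response curves, as the mean of at least three separate experiments.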
(In general: Tetrazolium dyes change colour on reduction, which living cells bring about.)

The next data set has as its system Raji. As to the kind of experiment: Antiproliferative activity against human Raji cells over expressing BTK after 48 hrs by CCK-8 assay. Type of data set: functional, cell-based. In short, it runs like this:
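Cells seeded at 3,000–5,000 per well in RPMI1640 with 10% FBS, held one day at 37 °C and 5% CO₂, then exposed to compound for 48 h. Read-out is CCK-8 absorbance at 450 nm. IC50 comes from five-point dose-response curves, as the mean of at least three separate experiments.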

The test system of data set [3] is Ramos. As to the kind of experiment: Induction of apoptosis in human Ramos cells assessed as necrotic cells at 10 uM after 48 hrs by annexin V-FITC/propidium iodide staining-based flow cytometric analysis (reference value: 0.2%). Type of data set: functional. In short, it runs like this: (§1)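 Ramos cells at 3 to 5 × 10⁵ cells/well were exposed for 48 h in medium with 5% FBS, with DMSO as solvent control. Cells were then fixed in ethanol at 4 °C, stained with Annexin V-FITC/propidium iodide and analysed by flow cytometry. One representative experiment is shown.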
A general note: Flow cytometry measures light scatter and fluorescence of single cells or particles in a stream.

In data set [4] the test system is Ramos. As to the kind of experiment: Induction of apoptosis in human Ramos cells assessed as viable cells at 10 uM after 48 hrs by annexin V-FITC/propidium iodide staining-based flow cytometric analysis relative to control. Type of data set: functional. As to conditions: read-out: Activity. In short, it runs like this:
as §1

Data set [5] relates to Ramos. As to the kind of experiment: Induction of apoptosis in human Ramos cells assessed as late apoptotic cells at 10 uM after 48 hrs by annexin V-FITC/propidium iodide staining-based flow cytometric analysis relative to control. Type of data set: functional. In short, it runs like this:
as §1

The test system of data set [6] is Ramos. As to the kind of experiment: Induction of apoptosis in human Ramos cells assessed as early apoptotic cells at 10 uM after 48 hrs by annexin V-FITC/propidium iodide staining-based flow cytometric analysis relative to control. Type of data set: functional. In a few lines: as §1
Data set [7] concerns PBMC. As to the kind of experiment: Cytotoxicity against human PBMC at 5 to 10 uM after 24 hrs by acridine orange/propidium iodide staining-based fluorescent microscopic analysis. It is filed as cell-based. In short, it runs like this: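 PBMC were isolated from venous blood of a healthy adult on Lymphoprep (density 1.077 g/ml), washed in PBS and seeded at about 2.5 × 10⁵ cells/well. Cells were treated at 5, 10 or 20 µM, five replicates, for 24 h at 37 °C in RPMI1640 with 10% FBS. Staining was AO/PI, 1.0 µg/mL each, for 10 min at room temperature. Live cells were counted under a fluorescence microscope with a counting chamber.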

For data set [8], the system named is Ramos. The data set can be described thus: Induction of apoptosis in human Ramos cells assessed as viable cells at 5 uM after 48 hrs by annexin V-FITC/propidium iodide staining-based flow cytometric analysis relative to control. Type of data set: functional. The following applies: read-out: Activity.
Data set [9] has as its system Ramos. The data set can be described thus: Induction of apoptosis in human Ramos cells assessed as necrotic cells at 5 uM after 48 hrs by annexin V-FITC/propidium iodide staining-based flow cytometric analysis (reference value: 0.2%). It is filed as functional.
Data set [10] concerns Ramos. As to the kind of experiment: Induction of apoptosis in human Ramos cells assessed as viable cells at 1 uM after 48 hrs by annexin V-FITC/propidium iodide staining-based flow cytometric analysis relative to control. Type of data set: functional. As to conditions: read-out: Activity.
The test system of data set [11] is Ramos. The data set can be described thus: Induction of apoptosis in human Ramos cells assessed as late apoptotic cells at 5 uM after 48 hrs by annexin V-FITC/propidium iodide staining-based flow cytometric analysis relative to control. It is filed as functional.
In data set [12] the test system is Ramos. As to the kind of experiment: Antiproliferative activity against human Ramos cells over expressing BTK at 10 uM after 72 hrs by CCK-8 assay. It is filed as functional, cell-based. In short, it runs like this: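 Ramos cells in RPMI-1640 with 10% FBS at 37 °C and 5% CO₂ were treated at 5, 10 or 20 µM for 24, 48 and 72 h. Viability was read by CCK-8 against an untreated control.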

Data set [13] relates to Ramos. The data set can be described thus: Induction of apoptosis in human Ramos cells assessed as late apoptotic cells at 1 uM after 48 hrs by annexin V-FITC/propidium iodide staining-based flow cytometric analysis relative to control. Type of data set: functional.
The subject of data set [14] is Ramos. The data set can be described thus: Induction of apoptosis in human Ramos cells assessed as necrotic cells at 1 uM after 48 hrs by annexin V-FITC/propidium iodide staining-based flow cytometric analysis (reference value: 0.2%). It is filed as functional.
For data set [15], the system named is Ramos. The data set can be described thus: Induction of apoptosis in human Ramos cells assessed as early apoptotic cells at 1 uM after 48 hrs by annexin V-FITC/propidium iodide staining-based flow cytometric analysis relative to control. Type of data set: functional.
Data set [16] deals with Ramos. As to the kind of experiment: Induction of apoptosis in human Ramos cells assessed as early apoptotic cells at 5 uM after 48 hrs by annexin V-FITC/propidium iodide staining-based flow cytometric analysis relative to control. Type of data set: functional.
Data set [17] has as its system PBMC. The data set can be described thus: Cytotoxicity against human PBMC at 5 to 10 uM after 24 hrs by acridine orange/propidium iodide staining-based fluorescent microscopic analysis relative to control. It is filed as cell-based. In short, it runs like this:
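PBMC isolated on Lymphoprep (density 1.077 g/ml) from venous blood of one healthy adult, seeded about 2.5 × 10⁵ cells/well in RPMI1640 with 10% FBS. Treated at 5, 10 or 20 µM for 24 h at 37 °C, 5% CO₂, five replicates per concentration. Stained with AO/PI (1.0 µg/mL each, in PBS) for 10 min at room temperature. Live cells counted by fluorescence microscopy and counting chamber.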

Calls of active or inactive are those of the source. No cut-off for these calls is given here.

`C=CC(=O)Nc1cccc(Nc2nc(Nc3ccc(NS(=O)(=O)c4ccc(F)cc4)c(C)c3)ncc2[N+](=O)[O-])c1`: the values for the IC50 (in data set [1]; in the data set with Ramos [2]; in the data set on Raji) were 0.0854 µM, more than 40 µM and 22.4 µM, respectively.

On to `C=CC(=O)Nc1cccc(Oc2nc(Nc3ccc(NS(=O)(=O)c4ccc(C)cc4)c(C)c3)ncc2Cl)c1`, for which the IC50 in [1] came out at 0.00105 µM; in the data set with Ramos [2] it was 7.23 µM; in the data set with Raji it was 18.7 µM.

On to `C=CC(=O)Nc1cccc(Nc2nc(Nc3ccc(NS(=O)(=O)c4ccc(OC)cc4)cc3)ncc2[N+](=O)[O-])c1`, for which the IC50 is 0.0238 µM in data set [1], more than 40 µM in the data set with Ramos [2] and 18.7 µM in the data set with Raji.

As for `C=CC(=O)Nc1cccc(Nc2nc(Nc3ccc(NS(=O)(=O)c4ccc(OC)cc4)cc3)ncc2Cl)c1`, the IC50 in [1] was 0.00914 µM; with Ramos [2], 18.8 µM; in the data set on Raji, 15.5 µM.

On to `C=CC(=O)Nc1cccc(Nc2nc(Nc3ccc(NS(=O)(=O)c4ccc(C)cc4)c(C)c3)ncc2[N+](=O)[O-])c1`, for which the IC50 in data set [1] was 0.0486 µM; with Ramos [2] it was 38 µM; with Raji, 14.2 µM.

For the molecule `C=CC(=O)Nc1cccc(Nc2nc(Nc3ccc(OCCOC)cc3)ncc2F)c1` [SPEBRUTINIB], the results for the Activity in the data set on Ramos [3], in the data set on Ramos [5] and in the data set on Ramos [6] were 15.6%, 5.9% and 27.7%, respectively. The molecule also gave an IC50 with Ramos [2] of 18.8 µM. In addition, the viability at 10 µM in the data set on Ramos [4] was determined as 50.9%.

As to `C=CC(=O)Nc1cccc(Nc2nc(Nc3ccc(NS(=O)(=O)c4ccc(F)cc4)c(OC)c3)ncc2Cl)c1`, the Activity entry is reported as “Non-Toxic” in the data set on PBMC [7]; 13.2% in the data set with Ramos [9]; 54.6% in the data set on Ramos [11]; 4.3% in the data set with Ramos [13]; 17% in the data set on Ramos [14]; 23.3% with Ramos [15]. For the same molecule, the Activity with Ramos [16] was 7.2%. Moreover, the viability at 5 µM in the data set on Ramos [8] was found to be 25%. For the same molecule, the IC50 amounted to 0.00118 µM in [1], 6.49 µM in the data set with Ramos [2] and 13.2 µM in the data set with Raji. The viability at 1 µM in the data set with Ramos [10] came to 55.4%. Besides, the result in the data set with Ramos [12] was Active.

On to `C=CC(=O)Nc1cccc(Nc2nc(Nc3ccc(NS(=O)(=O)c4ccc(C)cc4)c(OC)c3)ncc2[N+](=O)[O-])c1`, for which the IC50 in data set [1] is more than 0.1 µM; in the data set on Ramos [2] it was more than 40 µM; in the data set on Raji, 34.1 µM.

Turning to `C=CC(=O)N1CCC[C@@H](n2nc(-c3ccc(Oc4ccccc4)cc3)c3c(N)ncnc32)C1` [IBRUTINIB], the Activity came to 14.7% in the data set on Ramos [3], 50% with PBMC [17], 7.5% in the data set with Ramos [5] and 37.6% with Ramos [6]. In the data set with Ramos [2], this molecule registered an IC50 of 5.88 µM. The viability at 10 µM in the data set with Ramos [4] was 40.2%.

Consider `C=CC(=O)Nc1cccc(Nc2nc(Nc3ccc(NS(=O)(=O)c4ccc(OC)cc4)cc3)ncc2F)c1`, for which the results for the half-maximal inhibitory concentration (IC50) (in data set [1]; in the data set with Ramos [2]; with Raji) were 0.00092 µM, more than 40 µM and 36.9 µM, respectively.

As to `C=CC(=O)Nc1cccc(Oc2nc(Nc3ccc(NS(=O)(=O)c4ccc(OC)cc4)cc3)ncc2Cl)c1`, the IC50 is 0.00042 µM in data set [1], more than 40 µM in the data set with Ramos [2] and 40.9 µM with Raji.

As for `C=CC(=O)Nc1cccc(Nc2nc(Nc3ccc(NS(=O)(=O)c4ccc(F)cc4)c(C)c3)ncc2Cl)c1`, the IC50 in data set [1] came to 0.0786 µM; in the data set on Ramos [2] it was 6.44 µM; in the data set on Raji it was 10.5 µM.

`C=CC(=O)Nc1cccc(Nc2nc(Nc3ccc(NS(=O)(=O)c4ccc(C)cc4)cc3)ncc2Cl)c1`: the results for the IC50 (in [1]; with Ramos [2]; in the data set with Raji) were 0.0585 µM, more than 40 µM and 17.4 µM, respectively.

By IC50 is commonly meant the concentration needed to halve the response being measured.
